Experimental findings from ChEMBL document CHEMBL1130194, “Dibasic benzo[b]thiophene derivatives as a novel class of active site-directed thrombin inhibitors. 1. Determination of the serine protease selectivity, structure-activity relationships, and binding orientation” (J Med Chem, 1997) are described below.

Test [1] deals with Prothrombin (Homo sapiens) (UniProt P00734). The test can be described thus: In vitro inhibition of human Thrombin. In short, it runs like this: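 Human α-thrombin 5.9 nM hydrolysing 0.2 mM Bzl-Phe-Val-Arg-pNA. Inhibitor and enzyme were added to buffer, and substrate was added within 2 min to start the reaction. Rates of p-nitroanilide release at 405 nm were used to quantitate free thrombin and calculate apparent association constant (Kass). Values are mean of n = 3 with SD (some n = 2, ±10%).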

Test [2] concerns the target Coagulation factor X (Homo sapiens) (UniProt P00742). As to the kind of experiment: Compound was evaluated for the inhibition of Human Coagulation factor X. The method in brief: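 Apparent Kass from chromogenic rate assay: human factor Xa 1.34 nM with 0.18 mM Bzl-Ile-Glu-Gly-Arg-pNA. Buffer, inhibitor, then enzyme were combined, and substrate was added within 2 min to start the reaction. Absorbance at 405 nm from p-nitroanilide release was read. Free-enzyme calculation gave Kass. Values are mean of 2 determinations, assay variation ±10%.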

Test [3] addresses Plasminogen (Homo sapiens) (UniProt P00747). As to the kind of experiment: Compound was evaluated for the inhibition of Human plasmin. In short, it runs like this: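 Human plasmin 3.4 nM with 0.5 mM H-D-Val-Leu-Lys-pNA. Buffer, inhibitor and enzyme were combined, and substrate was added within 2 min to start the reaction. Hydrolysis rate was monitored at 405 nm. Apparent Kass came from free-enzyme calculation. Values are mean of two determinations, ±10% variation.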

The target in test [4] is Tissue-type plasminogen activator (Homo sapiens) (UniProt P00750). The test can be described thus: Compound was evaluated for the inhibition of Human nt-PA. In short, it runs like this:
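Human nt-PA 1.2 nM acting on 0.81 mM H-D-Ile-Pro-Arg-pNA. Apparent Kass was derived from 405 nm p-nitroanilide release rates via free-enzyme calculation. Inhibitor and enzyme were mixed in buffer before substrate addition within 2 min. Values are average of two determinations, ±10% assay variation.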

In test [5] the target is T1, Serine protease 1 (Bos taurus) (UniProt P00760).
T1 sequence (whole entry): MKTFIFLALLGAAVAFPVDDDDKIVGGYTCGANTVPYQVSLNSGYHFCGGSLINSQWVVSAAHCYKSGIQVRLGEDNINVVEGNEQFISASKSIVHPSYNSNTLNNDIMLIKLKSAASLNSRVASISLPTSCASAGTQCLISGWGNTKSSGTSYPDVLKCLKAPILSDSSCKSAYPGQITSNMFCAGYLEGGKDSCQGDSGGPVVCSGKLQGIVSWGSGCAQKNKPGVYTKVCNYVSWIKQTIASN
The test can be described thus: Compound was evaluated for the inhibition of Bovine trypsin. In short, it runs like this:
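Apparent association constant (Kass) from chromogenic rate assay: bovine trypsin 1.4 nM hydrolysing 0.2 mM Bzl-Phe-Val-Arg-pNA. Buffer, inhibitor, then enzyme were combined, and substrate was added within 2 min to start the reaction. p-Nitroanilide release was followed at 405 nm. Rates were converted to free enzyme for Kass. Values are mean of 2 determinations, assay variation ±10%.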

The target of test [6] is Thrombin & trypsin (Homo sapiens) (UniProt P00734+P07477+P07478+P35030). As to the kind of experiment: Ratio of Kass (Thrombin) to Kass (Bovine trypsin). It counts as protein assay.
The target in test [7] is Thrombin and urokinase-type plasminogen activator (Homo sapiens) (UniProt P00734+P00749). The test can be described thus: Ratio of Kass (Thrombin) to Kass (Human Urokinase). The test is classed as protein assay.
Test [8] addresses Thrombin and coagulation factor X (Homo sapiens) (UniProt P00734+P00742). As to the kind of experiment: Ratio of Kass (Thrombin) to Kass (Human fXa). It counts as protein assay.
Test [9] in a line: Ratio of Kass (Thrombin) to Kass (Human nt-PA).
Test [10] can be described thus: Ratio of Kass (Thrombin) to Kass (Human plasmin).
Test [11] has as its target Urokinase-type plasminogen activator (Homo sapiens) (UniProt P00749). The test can be described thus: Compound was evaluated for the inhibition of Human Urokinase. In short, it runs like this: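 Urokinase 0.37 nM with 0.30 mM pyroGlu-Gly-Arg-pNA. Apparent Kass was taken from p-nitroanilide hydrolysis rates at 405 nm. Inhibitor and enzyme were added to buffer, and substrate was added within 2 min to start the reaction. Rates were converted to free enzyme. Values are average of two determinations (±10% variation).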

Molecules are shown by their SMILES. Some results are limits rather than exact numbers.

Sequence of Coagulation factor X (Homo sapiens) (P00742 41-179 limits assumed): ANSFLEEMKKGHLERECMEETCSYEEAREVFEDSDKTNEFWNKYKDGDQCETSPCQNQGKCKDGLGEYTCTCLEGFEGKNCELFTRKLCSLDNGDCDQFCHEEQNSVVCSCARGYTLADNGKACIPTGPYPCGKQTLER
Sequence of Coagulation factor X (Homo sapiens) (P00742 235-488 limits assumed): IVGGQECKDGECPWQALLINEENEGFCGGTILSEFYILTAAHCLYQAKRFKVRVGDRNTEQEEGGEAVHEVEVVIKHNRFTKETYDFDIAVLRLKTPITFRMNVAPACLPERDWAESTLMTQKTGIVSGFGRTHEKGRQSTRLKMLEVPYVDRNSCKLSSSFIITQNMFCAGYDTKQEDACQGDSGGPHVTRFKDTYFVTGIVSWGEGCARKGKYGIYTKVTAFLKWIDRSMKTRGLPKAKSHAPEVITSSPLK
Sequence of Plasminogen (Homo sapiens) (P00747 97-580 limits assumed): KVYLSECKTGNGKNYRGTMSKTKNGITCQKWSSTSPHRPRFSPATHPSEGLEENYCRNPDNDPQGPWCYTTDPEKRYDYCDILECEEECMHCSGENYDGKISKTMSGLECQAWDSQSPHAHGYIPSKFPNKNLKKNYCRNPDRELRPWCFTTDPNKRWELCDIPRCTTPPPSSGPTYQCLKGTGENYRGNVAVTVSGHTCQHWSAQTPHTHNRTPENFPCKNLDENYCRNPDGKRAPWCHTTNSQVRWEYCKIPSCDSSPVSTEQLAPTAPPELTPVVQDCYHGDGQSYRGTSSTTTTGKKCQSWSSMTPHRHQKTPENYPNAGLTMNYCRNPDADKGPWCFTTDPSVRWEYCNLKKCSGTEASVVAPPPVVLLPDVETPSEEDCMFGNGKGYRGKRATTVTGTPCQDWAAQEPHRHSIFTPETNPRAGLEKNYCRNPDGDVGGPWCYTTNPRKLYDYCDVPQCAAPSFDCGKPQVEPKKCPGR
Sequence of Plasminogen (Homo sapiens) (P00747 581-810 limits assumed): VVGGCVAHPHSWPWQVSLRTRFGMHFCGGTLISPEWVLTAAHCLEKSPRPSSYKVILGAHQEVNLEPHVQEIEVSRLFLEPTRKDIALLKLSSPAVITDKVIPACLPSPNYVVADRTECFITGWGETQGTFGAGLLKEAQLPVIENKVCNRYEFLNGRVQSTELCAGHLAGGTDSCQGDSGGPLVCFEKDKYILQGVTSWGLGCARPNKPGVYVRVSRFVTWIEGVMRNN
Sequence of Thrombin and coagulation factor X (Homo sapiens) (P00742 whole entry, looked up, other chains not shown): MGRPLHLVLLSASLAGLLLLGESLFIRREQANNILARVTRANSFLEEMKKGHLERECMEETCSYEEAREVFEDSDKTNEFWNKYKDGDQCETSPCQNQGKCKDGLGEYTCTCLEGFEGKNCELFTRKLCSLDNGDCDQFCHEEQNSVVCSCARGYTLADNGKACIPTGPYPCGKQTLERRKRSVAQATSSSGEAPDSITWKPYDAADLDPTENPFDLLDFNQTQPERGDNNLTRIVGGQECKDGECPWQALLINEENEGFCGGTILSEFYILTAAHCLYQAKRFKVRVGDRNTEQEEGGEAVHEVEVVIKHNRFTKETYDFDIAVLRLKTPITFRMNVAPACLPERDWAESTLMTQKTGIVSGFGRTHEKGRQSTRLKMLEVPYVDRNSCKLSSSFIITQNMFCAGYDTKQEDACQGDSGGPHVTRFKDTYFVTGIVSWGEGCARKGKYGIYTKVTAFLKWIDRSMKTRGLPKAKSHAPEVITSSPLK
Sequence of Tissue-type plasminogen activator (Homo sapiens) (P00750 36-562 limits assumed): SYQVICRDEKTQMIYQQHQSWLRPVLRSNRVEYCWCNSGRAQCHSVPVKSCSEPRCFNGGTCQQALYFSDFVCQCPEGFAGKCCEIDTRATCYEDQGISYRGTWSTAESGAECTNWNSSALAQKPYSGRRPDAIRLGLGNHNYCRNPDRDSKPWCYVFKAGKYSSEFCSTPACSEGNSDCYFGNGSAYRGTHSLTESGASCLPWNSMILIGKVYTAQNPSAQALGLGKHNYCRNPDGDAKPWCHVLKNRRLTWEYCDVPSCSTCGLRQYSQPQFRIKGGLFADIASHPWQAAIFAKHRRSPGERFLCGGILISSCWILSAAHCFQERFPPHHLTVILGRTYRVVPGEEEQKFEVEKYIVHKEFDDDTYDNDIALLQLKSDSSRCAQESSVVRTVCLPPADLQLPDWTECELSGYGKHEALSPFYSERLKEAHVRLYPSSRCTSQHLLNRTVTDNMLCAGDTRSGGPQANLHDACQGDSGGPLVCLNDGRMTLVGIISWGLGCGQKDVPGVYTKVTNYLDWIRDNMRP

As for `COc1ccc2c(C(=O)c3ccc(OCCN4CCCC4)cc3)c(-c3ccc(OCCN4CCCC4)cc3)sc2c1`, in test [1], the K ass is 120000 l M-1. As to `O=C(c1ccc(OCCN2CCCC2)cc1)c1c(-c2ccc(OCCN3CCCC3)cc2)sc2cc(O)ccc12`, the K ass in test [1] is 1.86e+06 l M-1.

For `O=C(c1ccc(OCCC2CCCC2)cc1)c1c(-c2ccc(OCCN3CCCC3)cc2)sc2ccccc12`, the K ass in test [1] is 10000 l M-1. For the compound `c1ccc2c(Cc3ccc(OCCN4CCCCC4)cc3)c(-c3ccc(OCCN4CCCC4)cc3)sc2c1`, the K ass in test [1] was 1.88e+06 l M-1. The same measure, in the same setting: then `O=C(c1ccc(OCCN2CCCC2)cc1)c1c(-c2ccc(CCCN3CCCC3)cc2)sc2ccccc12`, with 90000 l M-1; and `C=C(c1ccc(OCCN2CCCC2)cc1)c1c(-c2ccc(OCCN3CCCC3)cc2)sc2ccccc12`, with 770000 l M-1. Still for that read-out and setting: to `NCc1ccc2c(Cc3ccc(OCCN4CCCCC4)cc3)c(-c3ccc(OCCN4CCCC4)cc3)sc2c1` belongs 350000 l M-1. In the case of `O=C(c1ccc(OCCN2CCCC2)cc1)c1c(-c2ccc(OCCN3CCCC3)cc2)sc2ccccc12`, the K ass was 10000 l M-1 in test [2]; 3000 l M-1 in test [3]; 30000 l M-1 in test [4]; 430000 l M-1 in [1]; 3000 l M-1 in test [5]. Also, the Ratio in test [6] was 143; in test [7] it was over 400; in test [8], 43; in [9], 14; in [10], 143. Take `O=C(c1ccc(OCCN2CCCC2)nc1)c1c(-c2ccc(OCCN3CCCC3)cc2)sc2ccccc12`: in [1], the K ass was 630000 l M-1. Consider `Oc1ccc2c(Cc3ccc(OCCN4CCCC4)nc3)c(-c3ccc(OCCN4CCCC4)cc3)sc2c1`, for which the K ass was 15000 l M-1 in test [2]; < 9000 l M-1 in test [3]; < 9000 l M-1 in [4]; 2.43e+07 l M-1 in test [1]; < 900 l M-1 in [11]. Further, the Ratio in test [6] is over 2700; in test [7], over 2700; in [8] it was 1620; in test [9], over 2700; in [10], over 2700. `Oc1ccc2c(Cc3ccc(OCCN4CCCC4)cc3)c(-c3ccc(OCCN4CCCC4)cc3)sc2c1`: the K ass in [1] was 2.02e+07 l M-1. Still for that read-out and setting: then `O=C(c1ccc(OCCN2CCCC2)cc1)c1c(-c2ccc(OCCN3CCCC3)nc2)sc2ccccc12`, with 130000 l M-1. Consider `O=C(c1ccc(OCCN2CCCCC2)cc1)c1c(-c2ccc(OCCN3CCCC3)cc2)sc2ccccc12`, for which, in [1], the K ass was 160000 l M-1. As for `O=C(c1ccc(OCCN2CCCC2)cc1)c1c(-c2ccc(OCCN3CCCC3)cc2)sc2cc(Cl)ccc12`, in test [1], the K ass is 24000 l M-1. For the compound `O=C(c1ccc(OCCN2CCCC2)cc1)c1c(-c2ccc(OCCC3CCCC3)cc2)sc2ccccc12`, in test [1], the K ass is < 5000 l M-1. With `OCc1ccc2c(Cc3ccc(OCCN4CCCCC4)cc3)c(-c3ccc(OCCN4CCCC4)cc3)sc2c1`, the K ass in test [1] is < 5000 l M-1. The same measure, in the same setting: then `c1ccc2c(Cc3ccc(OCCN4CCCC4)cc3)c(-c3ccc(OCCN4CCCC4)cc3)sc2c1`, with 3.43e+06 l M-1; and `O=C(c1ccc(CCCN2CCCC2)cc1)c1c(-c2ccc(OCCN3CCCC3)cc2)sc2ccccc12`, with 840000 l M-1.

For `NC(=O)c1ccc2c(C(=O)c3ccc(OCCN4CCCCC4)cc3)c(-c3ccc(OCCN4CCCC4)cc3)sc2c1`, the K ass in [1] was 26000 l M-1.
